Measurements: ChEMBL document CHEMBL4052582, “A Versatile Method to Determine the Cellular Bioavailability of Small-Molecule Inhibitors” (J Med Chem, 2017)

Key:
[1] = Drug uptake in human MDA-MB-231 cells after 6 hrs in presence of 5% FBS by HPLC-MS analysis; assay type: ADME, cell-based; conditions: mda-mb-231, 6 h
Method in brief: (§1)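 MDA-MB-231 cells at ~70% confluency in T-25 flasks, incubated 6 h at 37 °C with inhibitor in DMEM containing the stated FBS (0.02% DMSO). Parallel 6 h incubation at 4 °C in cold DMEM used to measure nonspecific cell-bound amount. Accurate intracellular moles = 37 °C value minus 4 °C value. Extraction with MeCN/MeOH 1:1, HPLC quantification, corrected for extraction efficiency. Triplicate.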

[2] = Drug uptake in human MDA-MB-231 cells assessed as intracellular concentration at 0.0103 umol in presence of 5% FBS after 24 hrs by HPLC-MS analysis; assay type: ADME, cell-based; conditions: mda-mb-231, 24 h
Method in brief: (§2)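 MDA-MB-231 cells grown in T-25 flasks in DMEM/10% FBS to ~70% confluency, then given fresh DMEM with the stated FBS plus inhibitor (0.02% DMSO final), 37 °C, 24 h. Cells washed with cold PBS ×3, extracted overnight at 4 °C with cold MeCN/MeOH 1:1, centrifuged, quantified by HPLC against calibration curves, corrected for dilution, cell number and solvent extraction efficiency; nmol per million cells; triplicate, mean ± SD.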

[3] = Drug uptake in human MDA-MB-231 cells assessed per million cells at 2 uM in presence of 1% FBS after 24 hrs incubation by HPLC-MS analysis; assay type: ADME, cell-based; conditions: mda-mb-231, 24 h; method in brief: as §2
[4] = Drug uptake in human MDA-MB-231 cells assessed per million cells preincubated for 6 hrs followed by solvent addition measured after overnight incubation at 4 degC by HPLC-MS analysis; assay type: ADME, cell-based; conditions: mda-mb-231, 6 h
[5] = Drug uptake in human MDA-MB-231 cells assessed as extracted concentration at 0.2 uM after 24 hrs by HPLC-MS analysis; assay type: ADME, cell-based; conditions: mda-mb-231, 24 h
Method in brief: (§3)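 MDA-MB-231 cells at ~70% confluency in T-25 flasks exposed to a range of inhibitor input concentrations in DMEM with FBS, 0.02% DMSO, 37 °C, 24 h; cold PBS washes, overnight MeCN/MeOH 1:1 extraction at 4 °C, HPLC quantification against calibration curves with extraction-efficiency correction.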

[6] = Drug uptake in human MDA-MB-231 cells assessed as cell bound drug level per million cells at 2 uM in presence of 5% FBS after 6 hrs at 4 degC by HPLC-MS analysis; assay type: ADME, cell-based; conditions: mda-mb-231, 6 h
Method in brief: (§4)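 Confluent (~70%) MDA-MB-231 cells given inhibitor in 5 mL cold DMEM with 0.02% DMSO (10% FBS for BRD-targeting inhibitors, 5% FBS for β-catenin/BCL9 inhibitors), held at 4 °C for 6 h; then washed, extracted overnight at 4 °C in MeCN/MeOH 1:1, HPLC quantified; triplicate, mean ± SD divided by solvent extraction efficiency.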

[7] = Drug accumulation in human MDA-MB-231 cells at 2 uM in presence of 5% FBS after 24 hrs incubation by HPLC-MS analysis; assay type: ADME, cell-based; conditions: mda-mb-231, 24 h; method in brief: as §2
[8] = Apparent permeability at 200 uM after 5 hrs by PAMPA; assay type: physicochemical
Method in brief: (§5)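 Artificial membrane of 1% egg lecithin in n-dodecane on a filter plate; compound at 200 μM on donor side, 5 h at room temperature; compound quantified by HPLC/DAD; percent transport and apparent permeability calculated from previously published equations.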

[9] = Drug uptake in human MDA-MB-231 cells assessed per million cells at 2 uM in presence of 5% FBS after 24 hrs incubation by HPLC-MS analysis; assay type: ADME, cell-based; conditions: mda-mb-231, 24 h; method in brief: as §2
[10] = Stability in human MDA-MB-231 cells at 2 uM after 72 hrs by HPLC-MS analysis; assay type: ADME, cell-based; conditions: mda-mb-231, 72 h
Method in brief: (§6)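 Time course: inhibitor added to ~70%-confluent MDA-MB-231 cells in T-25 flasks, in 5 mL DMEM plus FBS (0.02% DMSO), incubated at 37 °C for 3–72 h. At each time point cells washed with cold PBS and extracted with cold MeCN/MeOH 1:1 overnight at 4 °C. Intracellular moles per million cells determined by HPLC calibration.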

[11] = Drug uptake in human MDA-MB-231 cells assessed per million cells preincubated for 6 hrs followed by trypsin-EDTA digestion for 2 mins measured after overnight incubation at 4 degC by HPLC-MS analysis; assay type: ADME, cell-based; conditions: mda-mb-231, 2 min
Method in brief: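 After 6 h inhibitor exposure at 37 °C, MDA-MB-231 cells washed three times with ice-cold PBS, detached with 0.25% trypsin/1 mM EDTA in PBS for 2 min at 37 °C, resuspended in cold DMEM, washed once in ice-cold PBS, extracted with cold MeCN/MeOH 1:1, HPLC quantified; triplicate, mean ± SD divided by extraction efficiency.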

[12] = Permeability assessed as drug transport at 200 uM after 5 hrs by PAMPA; assay type: physicochemical; method in brief: as §5
[13] = Drug uptake in human MDA-MB-231 cells assessed as extracted concentration at 20 uM after 24 hrs by HPLC-MS analysis; assay type: ADME, cell-based; conditions: mda-mb-231, 24 h; method in brief: as §3
[14] = Drug uptake in human MDA-MB-231 cells assessed as non specific binding with culture plate at 2 uM in presence of 5% FBS after 6 hrs at 4 degC by HPLC-MS analysis; assay type: ADME, cell-based; conditions: mda-mb-231, 6 h
[15] = Solubility of the compound in DMEM medium up to 200 uM; assay type: physicochemical
MDA-MB-231 = test: Antiproliferative activity against human MDA-MB-231 cells after 72 hrs by MTS assay; assay type: functional, cell-based; conditions: MDA-MB-231, 72 h
[16] = Drug uptake in human MDA-MB-231 cells assessed as extracted concentration at 2 uM after 24 hrs by HPLC-MS analysis; assay type: ADME, cell-based; conditions: mda-mb-231, 24 h; method in brief: as §3
[17] = Retention time of the compound by HPLC/DAD analysis
Method in brief: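 Agilent HPLC with DAD, detection at 254/355 nm or 235/355 nm. Kromasil C18 column (4.6 × 250 mm), 20 μL injection. Gradient from H2O (0.1% TFA) to 50:50 MeCN over 0–18 min, then to 100% MeCN by 20 min, held to 25 min, at 1.5 mL/min.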

[18] = Stability of the compound in DMEM medium assessed as parent compound remaining at 100 uM after 72 hrs in absence of 10% FBS by HPLC method
Method in brief: (§7)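 Compound added at 100 μM final (0.02% v/v DMSO) to 5 mL DMEM with or without 10% FBS in T-25 flasks, no cells; incubated 37 °C in CO2 incubator for 3–72 h. Aliquots drawn at each time point and analysed by HPLC; parent remaining taken from chromatogram AUC relative to starting time point. Triplicate.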

[19] = Stability of the compound in DMEM medium assessed as parent compound remaining at 100 uM after 72 hrs in presence of 10% FBS by HPLC method
Method in brief: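 Compound at 100 μM final (0.02% DMSO) in 5 mL DMEM with or without 10% FBS, cell-free in T-25 flasks, 37 °C in CO2 incubator for 3–72 h. Aliquots analysed by HPLC. Percent remaining derived from chromatogram AUC relative to starting time point. Triplicate.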

[20] = Stability of the compound in DMEM medium assessed as parent compound remaining at 100 uM after 24 hrs in presence of 10% FBS by HPLC method; method in brief: as §7
[21] = Drug uptake in human MDA-MB-231 cells assessed as intracellular concentration at 0.065 umol in presence of 10% FBS after 24 hrs by HPLC-MS analysis; assay type: ADME, cell-based; conditions: mda-mb-231, 24 h; method in brief: as §2
[22] = Drug uptake in human MDA-MB-231 cells assessed per million cells at 10 uM in presence of 5% FBS after 6 hrs at 4 degC by HPLC-MS analysis; assay type: ADME, cell-based; conditions: mda-mb-231, 6 h; method in brief: as §4
[23] = Drug uptake in human MDA-MB-231 cells after 6 hrs in presence of 10% FBS by HPLC-MS analysis; assay type: ADME, cell-based; conditions: mda-mb-231, 6 h; method in brief: as §1
[24] = Drug accumulation in human MDA-MB-231 cells at 10 uM in presence of 10% FBS after 24 hrs incubation by HPLC-MS analysis; assay type: ADME, cell-based; conditions: mda-mb-231, 24 h; method in brief: as §2
[25] = Drug uptake in human MDA-MB-231 cells assessed as extracted concentration at 1 uM after 24 hrs by HPLC-MS analysis; assay type: ADME, cell-based; conditions: mda-mb-231, 24 h; method in brief: as §3
[26] = Drug uptake in human MDA-MB-231 cells assessed as extracellular concentration at 0.065 umol in presence of 10% FBS after 24 hrs by HPLC-MS analysis; assay type: ADME, cell-based; conditions: mda-mb-231, 24 h
Method in brief: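 MDA-MB-231 cells incubated 24 h at 37 °C with inhibitor in 5 mL DMEM with the stated FBS. Media plus cold PBS washes pooled, dried; cells extracted with MeCN/MeOH 1:1; HPLC peak areas of both fractions compared by mass balance with the input moles added to medium.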

[27] = Drug uptake in human MDA-MB-231 cells assessed per million cells at 10 uM in presence of 1% FBS after 24 hrs incubation by HPLC-MS analysis; assay type: ADME, cell-based; conditions: mda-mb-231, 24 h; method in brief: as §2
[28] = Drug uptake in human MDA-MB-231 cells assessed as extracted concentration at 10 uM after 24 hrs by HPLC-MS analysis; assay type: ADME, cell-based; conditions: mda-mb-231, 24 h; method in brief: as §3
[29] = Drug uptake in human MDA-MB-231 cells assessed as extracted concentration at 100 uM after 24 hrs by HPLC-MS analysis; assay type: ADME, cell-based; conditions: mda-mb-231, 24 h; method in brief: as §3
[30] = Drug uptake in human MDA-MB-231 cells assessed per million cells at 10 uM in presence of 10% FBS after 24 hrs incubation by HPLC-MS analysis; assay type: ADME, cell-based; conditions: mda-mb-231, 24 h; method in brief: as §2
[31] = Drug uptake in human MDA-MB-231 cells assessed per million cells at 10 uM in presence of 5% FBS after 24 hrs incubation by HPLC-MS analysis; assay type: ADME, cell-based; conditions: mda-mb-231, 24 h; method in brief: as §2
[32] = Stability in human MDA-MB-231 cells at 10 uM after 72 hrs by HPLC-MS analysis; assay type: ADME, cell-based; conditions: mda-mb-231, 72 h; method in brief: as §6

Cl.Cl.O=C(Nc1ccc(O[C@H]2CCNC2)c(-c2ccc(F)cc2)c1)c1ccc(O[C@H]2CCNC2)c(-c2ccc(F)c(F)c2)c1
Drug uptake [1]: Dose-dependent effect | Drug uptake [2]: 0.0101 µmol | Drug uptake [3]: 6.1 nmol | Drug uptake [4]: 6.7 nmol | Drug uptake [5]: 0.022 µM | Drug uptake [6]: 1 nmol | Drug uptake [7]: 98% | Papp at 5 h, 200 µM [8]: 0.13 ×10⁻⁶ cm/s | Drug uptake [9]: 6.5 nmol | Stability [10]: Stable | Drug uptake [11]: 5.5 nmol | Drug transport [12]: 0.2% | Drug uptake [13]: 0.128 µM | Drug uptake [14]: 4% | solubility [15]: Soluble | IC50 (MDA-MB-231): 2300 nM | Drug uptake [16]: 0.076 µM | Retention time [17]: 15.8 min | Stability [18]: 47% | Stability [19]: 70%

CC(=O)c1cc(-c2cc(C(=O)NC3CC3)ccc2C)c2ncccn12
Stability [20]: 94% | Drug uptake [21]: 0.0012 µmol | Drug uptake [22]: 0.025 nmol | Drug uptake [4]: 0.11 nmol | Drug uptake [6]: 0.085 nmol | Drug uptake [23]: Dose-dependent effect | Drug uptake [24]: 2% | Papp at 5 h, 200 µM [8]: 14.3 ×10⁻⁶ cm/s | Drug uptake [25]: 0.035 µM | Drug uptake [26]: 0.059 µmol | Drug uptake [11]: 0.038 nmol | Drug uptake [27]: 0.069 nmol | Drug transport [12]: 32.3% | Drug uptake [28]: 0.1 µM | Drug uptake [29]: 0.665 µM | Drug uptake [30]: 0.12 nmol | solubility [15]: Soluble | Drug uptake [31]: 0.074 nmol | Stability [32]: Stable | Retention time [17]: 16.4 min | Stability [18]: 94% | Stability [19]: Unstable
